Activity calls are given as the source filed them. No cut-off for these calls is given here.
Key:
[1] = system: HUVEC; assay: Induction of HUVEC cell proliferation at 50 ug/ml after 6 days; type: functional, cell-based; settings: Homo sapiens
Procedure, shortened: (§1)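 HUVEC (passage 2–4) seeded at 4×10^3 cells/well in medium 199 with 20% human adult serum; after 8 h washed twice, then exposed to medium 199 with 5% human adult serum ± sample. Samples were 0.5% stocks in 33% PEG 400, diluted into the medium. Growth was scored microscopically every other day for 6 days against 5% serum (negative) and 30% serum (positive) controls.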

[2] = system: HUVEC; assay: Cytotoxicity against HUVEC cell at 250 ug/ml after 6 days; type: cell-based; settings: human, 144 h; procedure, shortened: as §1
[3] = system: HUVEC; assay: Effect on HUVEC cells proliferation assessed as [3H]thymidine incorporation at 15.625 ug/ml after 90 hrs by liquid scintillation counting relative to negative control; type: functional, Homo sapiens
Procedure, shortened: (§2)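 HUVEC seeded at 10×10^3 cells/well in medium 199 with 20% human adult serum. After 6 h, washed, then given twofold sample dilutions in medium 199 with 2% human adult serum, 37°, 5% CO2, 90 h. Then 1 μCi [3H]thymidine/well for 6 h. TCA-fixed, DNA solubilized in SDS/NaOH at 60° for 2 h, scintillation counted. cpm/cell expressed as % of untreated control.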

[4] = system: HUVEC; assay: Effect on HUVEC cells proliferation assessed as viable cells at 125 ug/ml after 90 hrs relative to negative control; type: functional; settings: Homo sapiens, read-out: Activity
Procedure, shortened: (§3)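 HUVEC seeded at 10×10^3 cells/well in 20% serum medium. After 6 h, washed and exposed to twofold sample dilutions (250 down to 0.49 μg/ml) in medium 199 with 2% human adult serum for 90 h plus a 6 h thymidine pulse. Cells counted under an inverted microscope after TCA fixation, as % of untreated control.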

[5] = system: HUVEC; assay: Effect on HUVEC cells proliferation assessed as inhibition of [3H]thymidine incorporation at 62.5 ug/ml after 90 hrs by liquid scintillation counting; type: functional; settings: Homo sapiens
Procedure, shortened: (§4)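 HUVEC seeded at 10×10^3 cells/well, washed after 6 h, then exposed 90 h to twofold dilutions in medium 199 with 2% human adult serum. Pulsed 6 h with 1 μCi [3H]thymidine, TCA-fixed, lysed in 0.1% SDS/0.2 N NaOH, scintillation counted. Incorporation per cell (cpm/cells counted) relative to untreated control gave % inhibition.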

[6] = system: HUVEC; assay: Effect on HUVEC cells proliferation assessed as [3H]thymidine incorporation at 62.5 ug/ml after 90 hrs by liquid scintillation counting relative to negative control; type: functional, Homo sapiens; procedure, shortened: as §2
[7] = system: HUVEC; assay: Effect on HUVEC cells proliferation assessed as viable cells at 1.9531 ug/ml after 90 hrs relative to negative control; type: functional; settings: Homo sapiens, read-out: Activity; procedure, shortened: as §3
[8] = system: HUVEC; assay: Effect on HUVEC cells proliferation assessed as [3H]thymidine incorporation at 1.9531 ug/ml after 90 hrs by liquid scintillation counting relative to negative control; type: functional, Homo sapiens; procedure, shortened: as §2
[9] = system: HUVEC; assay: Effect on HUVEC cells proliferation assessed as inhibition of [3H]thymidine incorporation at 3.9062 ug/ml after 90 hrs by liquid scintillation counting; type: functional; settings: Homo sapiens; procedure, shortened: as §4
[10] = system: HUVEC; assay: Effect on HUVEC cells proliferation assessed as [3H]thymidine incorporation at 3.9062 ug/ml after 90 hrs by liquid scintillation counting relative to negative control; type: functional, Homo sapiens; procedure, shortened: as §2
[11] = system: HUVEC; assay: Effect on HUVEC cells proliferation assessed as [3H]thymidine incorporation at 31.25 ug/ml after 90 hrs by liquid scintillation counting relative to negative control; type: functional, Homo sapiens; procedure, shortened: as §2
[12] = system: HUVEC; assay: Effect on HUVEC cells proliferation assessed as inhibition of [3H]thymidine incorporation at 15.625 ug/ml after 90 hrs by liquid scintillation counting; type: functional; settings: Homo sapiens; procedure, shortened: as §4
[13] = system: HUVEC; assay: Effect on HUVEC cells proliferation assessed as inhibition of [3H]thymidine incorporation at 1.9531 ug/ml after 90 hrs by liquid scintillation counting; type: functional; settings: Homo sapiens; procedure, shortened: as §4
[14] = system: HUVEC; assay: Effect on HUVEC cells proliferation assessed as viable cells at 62.5 ug/ml after 90 hrs relative to negative control; type: functional; settings: Homo sapiens, read-out: Activity; procedure, shortened: as §3
[15] = system: HUVEC; assay: Effect on HUVEC cells proliferation assessed as [3H]thymidine incorporation at 125 ug/ml after 90 hrs by liquid scintillation counting relative to negative control; type: functional, Homo sapiens; procedure, shortened: as §2
[16] = system: HUVEC; assay: Effect on HUVEC cells proliferation assessed as inhibition of [3H]thymidine incorporation at 7.8125 ug/ml after 90 hrs by liquid scintillation counting; type: functional; settings: Homo sapiens; procedure, shortened: as §4
[17] = system: HUVEC; assay: Induction of HUVEC cell proliferation at 2.5 ug/ml after 6 days; type: functional, cell-based; settings: Homo sapiens; procedure, shortened: as §1
[18] = system: HUVEC; assay: Effect on HUVEC cells proliferation assessed as inhibition of [3H]thymidine incorporation at 0.4883 ug/ml after 90 hrs by liquid scintillation counting; type: functional; settings: Homo sapiens; procedure, shortened: as §4
[19] = system: HUVEC; assay: Effect on HUVEC cells proliferation assessed as viable cells at 15.625 ug/ml after 90 hrs relative to negative control; type: functional; settings: Homo sapiens, read-out: Activity; procedure, shortened: as §3
[20] = system: HUVEC; assay: Effect on HUVEC cells proliferation assessed as viable cells at 250 ug/ml after 90 hrs relative to negative control; type: functional; settings: Homo sapiens, read-out: Activity; procedure, shortened: as §3
[21] = system: HUVEC; assay: Effect on HUVEC cells proliferation assessed as viable cells at 3.9062 ug/ml after 90 hrs relative to negative control; type: functional; settings: Homo sapiens, read-out: Activity; procedure, shortened: as §3
[22] = system: HUVEC; assay: Effect on HUVEC cells proliferation assessed as inhibition of [3H]thymidine incorporation at 31.25 ug/ml after 90 hrs by liquid scintillation counting; type: functional; settings: Homo sapiens; procedure, shortened: as §4
[23] = system: HUVEC; assay: Effect on HUVEC cells proliferation assessed as [3H]thymidine incorporation at 0.4883 ug/ml after 90 hrs by liquid scintillation counting relative to negative control; type: functional, Homo sapiens; procedure, shortened: as §2
[24] = system: HUVEC; assay: Effect on HUVEC cells proliferation assessed as inhibition of [3H]thymidine incorporation at 125 ug/ml after 90 hrs by liquid scintillation counting; type: functional; settings: Homo sapiens; procedure, shortened: as §4
[25] = system: HUVEC; assay: Effect on HUVEC cells proliferation assessed as viable cells at 7.8125 ug/ml after 90 hrs relative to negative control; type: functional; settings: Homo sapiens, read-out: Activity; procedure, shortened: as §3
[26] = system: HUVEC; assay: Effect on HUVEC cells proliferation assessed as [3H]thymidine incorporation at 0.9766 ug/ml after 90 hrs by liquid scintillation counting relative to negative control; type: functional, Homo sapiens; procedure, shortened: as §2
[27] = system: HUVEC; assay: Effect on HUVEC cells proliferation assessed as viable cells at 0.9766 ug/ml after 90 hrs relative to negative control; type: functional; settings: Homo sapiens, read-out: Activity; procedure, shortened: as §3
[28] = system: HUVEC; assay: Effect on HUVEC cells proliferation assessed as viable cells at 31.25 ug/ml after 90 hrs relative to negative control; type: functional; settings: Homo sapiens, read-out: Activity; procedure, shortened: as §3
[29] = system: HUVEC; assay: Effect on HUVEC cells proliferation assessed as [3H]thymidine incorporation at 7.8125 ug/ml after 90 hrs by liquid scintillation counting relative to negative control; type: functional, Homo sapiens; procedure, shortened: as §2
[30] = system: HUVEC; assay: Effect on HUVEC cells proliferation assessed as inhibition of [3H]thymidine incorporation at 0.9766 ug/ml after 90 hrs by liquid scintillation counting; type: functional; settings: Homo sapiens; procedure, shortened: as §4
[31] = system: HUVEC; assay: Effect on HUVEC cells proliferation assessed as viable cells at 0.4883 ug/ml after 90 hrs relative to negative control; type: functional; settings: Homo sapiens, read-out: Activity; procedure, shortened: as §3
[32] = system: HUVEC; assay: Induction of HUVEC cell proliferation at 0.25 ug/ml after 6 days; type: functional, cell-based; settings: Homo sapiens; procedure, shortened: as §1
[33] = system: HUVEC; assay: Cytotoxicity against HUVEC cell at 25 ug/ml after 6 days; type: cell-based; settings: human, 144 h
Procedure, shortened: (§5)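 HUVEC (passages 2–4) seeded at 4×10^3 cells/well in medium 199 with 20% human adult serum, washed after 8 h, then given medium 199 with 5% human adult serum ± sample (from 0.5% stocks in PEG 400 33%). Growth was scored microscopically every other day for 6 days against 5% serum (negative) and 30% serum (positive) controls, with toxicity graded.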

[34] = system: HUVEC; assay: Cytotoxicity against HUVEC cell at 2.5 ug/ml after 6 days; type: cell-based; settings: human, 144 h; procedure, shortened: as §5
[35] = system: HUVEC; assay: Cytotoxicity against HUVEC cell at 5 ug/ml after 6 days; type: cell-based; settings: human, 144 h; procedure, shortened: as §5

COc1ccc([C@H]2Oc3c(O)cc(CCCO)cc3[C@@H]2CO)cc1OC
Activity [1]: inactive | Activity [2]: Toxic

COc1ccc([C@H]2Oc3c(OC)cc(CCCO)cc3[C@@H]2CO)cc1OC
Activity [3]: 13% | viability at 125 µg/mL [4]: 46% | inhibition at 62.5 µg/mL [5]: 98% | Activity [6]: 2% | viability at 1.9531 µg/mL [7]: 123% | Activity [8]: 52% | inhibition at 3.9062 µg/mL [9]: 71% | Activity [10]: 29% | Activity [11]: 7% | inhibition at 15.625 µg/mL [12]: 87% | inhibition at 1.9531 µg/mL [13]: 48% | viability at 62.5 µg/mL [14]: 231% | Activity [15]: 3% | inhibition at 7.8125 µg/mL [16]: 79% | Activity [17]: inactive | inhibition at 0.4883 µg/mL [18]: -1% | Activity [2]: Toxic | viability at 15.625 µg/mL [19]: 169% | viability at 250 µg/mL [20]: 0% | viability at 3.9062 µg/mL [21]: 123% | inhibition at 31.25 µg/mL [22]: 93% | Activity [23]: 101% | inhibition at 125 µg/mL [24]: 97% | viability at 7.8125 µg/mL [25]: 123% | Activity [26]: 68% | viability at 0.9766 µg/mL [27]: 108% | viability at 31.25 µg/mL [28]: 185% | Activity [29]: 21% | inhibition at 0.9766 µg/mL [30]: 32% | viability at 0.4883 µg/mL [31]: 108%

COc1ccc2c(=O)oc3c(OC)cc(CCN(C)C)c4c(=O)oc1c2c34 [TASPINE]
Activity [32]: inactive | Activity [33]: Toxic | Activity [34]: Toxic | Activity [35]: Toxic
